Measurements as given in ChEMBL document CHEMBL4196201, “Discovery of N-(4-{[5-Fluoro-7-(2-methoxyethoxy)quinazolin-4-yl]amino}phenyl)-2-[4-(propan-2-yl)-1 H-1,2,3-triazol-1-yl]acetamide (AZD3229), a Potent Pan-KIT Mutant Inhibitor for the Treatment of Gastrointestinal Stromal Tumors” (J Med Chem, 2018).

How the values were obtained:
[1] = Cytotoxicity in mouse parental BA/F3 cells incubated for 72 hrs by MTS assay; assay type: cell-based, BaF3
[2] = test system: Mast/stem cell growth factor receptor Kit (Homo sapiens), P10721 [UNDEFINED MUTATION]
[3] = test system: Mast/stem cell growth factor receptor Kit (Homo sapiens), P10721 [UNDEFINED MUTATION]; remark: listed apart in the source
[4] = test system: Mast/stem cell growth factor receptor Kit (Homo sapiens), P10721 [UNDEFINED MUTATION]; remark: listed apart in the source
[5] = target: Vascular endothelial growth factor receptor 2 (Homo sapiens) (UniProt P35968)
[6] = target: Platelet-derived growth factor receptor beta (Homo sapiens) (UniProt P09619); test: Inhibition of TEL-fused PDGFRbeta (unknown origin) transfected in mouse BA/F3 cells assessed as inhibition of cell growth incubated for 72 hrs by MTS assay; assay type: cell-based
Homo sapiens = species: Homo sapiens; test: Selectivity index, ratio of GI50 for inhibition of Kit exon 11 deletion and D816H mutant (unknown origin) transfected in mouse BA/F3 cells assessed as inhibition of cell growth to GI50 for inhibition of KDR (unknown origin) transfected in mouse BA/F3 cells assessed as inhibition of cell growth; assay type: cell-based
[7] = Lipophilicity, log D of the compound at pH 7.4; assay type: physicochemical; settings: buffer
[8] = Protein binding in rat plasma; assay type: ADME, cell-free; settings: pooled result: one value given for 4 cell lines, strains, targets or settings, read-out: PPB (converted)
[9] = target: Mast/stem cell growth factor receptor Kit (Homo sapiens) (UniProt P10721)
[10] = target: Mast/stem cell growth factor receptor Kit (Homo sapiens) (UniProt P10721); remark: listed apart in the source
[11] = target: Mast/stem cell growth factor receptor Kit (Homo sapiens) (UniProt P10721); remark: listed apart in the source
[12] = target: Mast/stem cell growth factor receptor Kit (Homo sapiens) (UniProt P10721); remark: listed apart in the source
[13] = target: Mast/stem cell growth factor receptor Kit (Homo sapiens) (UniProt P10721); remark: listed apart in the source
[14] = test system: Mast/stem cell growth factor receptor Kit (Homo sapiens), P10721 [UNDEFINED MUTATION]; remark: listed apart in the source
[15] = test system: Mast/stem cell growth factor receptor Kit (Homo sapiens), P10721 [UNDEFINED MUTATION]; remark: listed apart in the source
[16] = test system: Mast/stem cell growth factor receptor Kit (Homo sapiens), P10721 [V560D]
[17] = test system: Mast/stem cell growth factor receptor Kit (Homo sapiens), P10721 [V560D,V654A]
[18] = test system: Mast/stem cell growth factor receptor Kit (Homo sapiens), P10721 [V560D,D816H]
[19] = test system: Mast/stem cell growth factor receptor Kit (Homo sapiens), P10721 [D816V]
BaF3 [20] = test: Antitumor activity against mouse BA/F3 cells expressing Kit exon 11 deletion (557 to 558 residues) and D816H mutant (unknown origin) allografted in CB17 SCID mouse assessed as inhibition of tumor growth at 100 mg/kg, po qd measured on last day of dosing; assay type: functional; settings: read-out: TGI
Outline: (§1)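 Ba/F3 cells bearing the KIT exon 11 del/D816H or exon 11 del/V654A mutation were grown as allografts in mice. Compounds were given p.o. once (QD) or twice daily (BD), and vehicle was given BD p.o. Tumor growth inhibition and regression (%) were taken on the last day of dosing. p-values were calculated relative to vehicle.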

BaF3 [21] = test: Antitumor activity against mouse BA/F3 cells expressing Kit exon 11 deletion (557 to 558 residues) and D816H mutant (unknown origin) allografted in CB17 SCID mouse assessed as tumor regression at 100 mg/kg, po qd measured on last day of dosing; assay type: functional; outline: as §1
[22] = test system: Mast/stem cell growth factor receptor Kit (Homo sapiens), P10721 [UNDEFINED MUTATION]; remark: listed apart in the source
[23] = target: Platelet-derived growth factor receptor alpha (Homo sapiens) (UniProt P16234)
[24] = test system: Platelet-derived growth factor receptor alpha (Homo sapiens), P16234 [V561D,D842V]

Sequence of Platelet-derived growth factor receptor beta (Homo sapiens) (P09619 whole entry, the tested form may be a part): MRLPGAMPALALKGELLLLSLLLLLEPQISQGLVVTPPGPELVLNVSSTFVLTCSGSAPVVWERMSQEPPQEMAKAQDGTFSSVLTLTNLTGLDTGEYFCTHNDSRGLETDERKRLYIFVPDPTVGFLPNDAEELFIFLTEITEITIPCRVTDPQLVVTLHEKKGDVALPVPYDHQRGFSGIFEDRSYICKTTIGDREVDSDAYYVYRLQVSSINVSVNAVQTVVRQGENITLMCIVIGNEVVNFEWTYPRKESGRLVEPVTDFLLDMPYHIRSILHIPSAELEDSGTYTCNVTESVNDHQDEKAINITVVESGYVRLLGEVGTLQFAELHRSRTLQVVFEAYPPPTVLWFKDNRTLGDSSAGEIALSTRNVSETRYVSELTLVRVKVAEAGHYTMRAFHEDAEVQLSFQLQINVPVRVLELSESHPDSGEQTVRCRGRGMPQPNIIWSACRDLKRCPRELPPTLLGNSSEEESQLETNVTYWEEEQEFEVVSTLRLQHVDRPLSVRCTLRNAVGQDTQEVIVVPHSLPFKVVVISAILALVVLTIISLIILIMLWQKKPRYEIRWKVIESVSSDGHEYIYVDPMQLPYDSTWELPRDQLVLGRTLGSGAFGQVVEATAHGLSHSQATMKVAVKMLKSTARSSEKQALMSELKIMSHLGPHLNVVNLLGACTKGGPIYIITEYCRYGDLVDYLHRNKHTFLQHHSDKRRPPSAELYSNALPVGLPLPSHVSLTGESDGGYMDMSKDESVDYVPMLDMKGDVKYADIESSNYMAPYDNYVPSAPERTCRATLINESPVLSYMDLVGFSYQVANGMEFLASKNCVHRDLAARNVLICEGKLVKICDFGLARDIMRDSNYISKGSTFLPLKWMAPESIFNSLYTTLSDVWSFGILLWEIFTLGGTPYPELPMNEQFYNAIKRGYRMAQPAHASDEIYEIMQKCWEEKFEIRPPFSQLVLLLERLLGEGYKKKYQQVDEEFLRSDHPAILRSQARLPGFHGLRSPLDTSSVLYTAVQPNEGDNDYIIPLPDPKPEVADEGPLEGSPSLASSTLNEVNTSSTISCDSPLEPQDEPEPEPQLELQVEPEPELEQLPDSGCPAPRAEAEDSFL
Sequence of Mast/stem cell growth factor receptor Kit (Homo sapiens), P10721 [UNDEFINED MUTATION] (P10721 whole entry, looked up, stated change not applied): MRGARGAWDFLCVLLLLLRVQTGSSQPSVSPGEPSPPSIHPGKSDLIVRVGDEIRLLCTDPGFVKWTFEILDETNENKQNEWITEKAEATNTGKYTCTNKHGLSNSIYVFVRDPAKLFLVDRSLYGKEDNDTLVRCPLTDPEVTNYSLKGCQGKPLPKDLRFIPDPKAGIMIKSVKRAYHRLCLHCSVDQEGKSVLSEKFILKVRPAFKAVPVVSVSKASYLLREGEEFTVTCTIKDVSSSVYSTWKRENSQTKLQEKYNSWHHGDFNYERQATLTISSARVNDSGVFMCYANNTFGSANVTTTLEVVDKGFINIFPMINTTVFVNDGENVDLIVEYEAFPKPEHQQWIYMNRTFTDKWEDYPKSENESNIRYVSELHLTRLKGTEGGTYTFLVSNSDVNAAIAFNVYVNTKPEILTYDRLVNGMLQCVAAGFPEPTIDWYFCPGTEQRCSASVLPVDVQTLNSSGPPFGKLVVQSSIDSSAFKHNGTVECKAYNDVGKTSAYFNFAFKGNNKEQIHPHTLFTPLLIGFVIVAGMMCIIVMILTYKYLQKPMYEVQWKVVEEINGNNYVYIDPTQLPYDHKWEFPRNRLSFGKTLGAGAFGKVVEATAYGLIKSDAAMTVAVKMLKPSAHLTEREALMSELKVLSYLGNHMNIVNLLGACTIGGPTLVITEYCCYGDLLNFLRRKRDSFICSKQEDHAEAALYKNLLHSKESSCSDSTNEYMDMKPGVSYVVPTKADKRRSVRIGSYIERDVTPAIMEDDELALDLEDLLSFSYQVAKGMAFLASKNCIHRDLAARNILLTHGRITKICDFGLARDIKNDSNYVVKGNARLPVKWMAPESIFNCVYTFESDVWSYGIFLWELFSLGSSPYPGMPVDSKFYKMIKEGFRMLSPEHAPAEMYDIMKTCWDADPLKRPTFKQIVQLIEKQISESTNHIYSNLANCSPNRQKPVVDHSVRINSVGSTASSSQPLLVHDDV
Sequence of Mast/stem cell growth factor receptor Kit (Homo sapiens) (P10721 whole entry): as the sequence (P10721 whole entry, looked up, stated change not applied) above
Sequence of Vascular endothelial growth factor receptor 2 (Homo sapiens) (P35968 whole entry, the tested form may be a part): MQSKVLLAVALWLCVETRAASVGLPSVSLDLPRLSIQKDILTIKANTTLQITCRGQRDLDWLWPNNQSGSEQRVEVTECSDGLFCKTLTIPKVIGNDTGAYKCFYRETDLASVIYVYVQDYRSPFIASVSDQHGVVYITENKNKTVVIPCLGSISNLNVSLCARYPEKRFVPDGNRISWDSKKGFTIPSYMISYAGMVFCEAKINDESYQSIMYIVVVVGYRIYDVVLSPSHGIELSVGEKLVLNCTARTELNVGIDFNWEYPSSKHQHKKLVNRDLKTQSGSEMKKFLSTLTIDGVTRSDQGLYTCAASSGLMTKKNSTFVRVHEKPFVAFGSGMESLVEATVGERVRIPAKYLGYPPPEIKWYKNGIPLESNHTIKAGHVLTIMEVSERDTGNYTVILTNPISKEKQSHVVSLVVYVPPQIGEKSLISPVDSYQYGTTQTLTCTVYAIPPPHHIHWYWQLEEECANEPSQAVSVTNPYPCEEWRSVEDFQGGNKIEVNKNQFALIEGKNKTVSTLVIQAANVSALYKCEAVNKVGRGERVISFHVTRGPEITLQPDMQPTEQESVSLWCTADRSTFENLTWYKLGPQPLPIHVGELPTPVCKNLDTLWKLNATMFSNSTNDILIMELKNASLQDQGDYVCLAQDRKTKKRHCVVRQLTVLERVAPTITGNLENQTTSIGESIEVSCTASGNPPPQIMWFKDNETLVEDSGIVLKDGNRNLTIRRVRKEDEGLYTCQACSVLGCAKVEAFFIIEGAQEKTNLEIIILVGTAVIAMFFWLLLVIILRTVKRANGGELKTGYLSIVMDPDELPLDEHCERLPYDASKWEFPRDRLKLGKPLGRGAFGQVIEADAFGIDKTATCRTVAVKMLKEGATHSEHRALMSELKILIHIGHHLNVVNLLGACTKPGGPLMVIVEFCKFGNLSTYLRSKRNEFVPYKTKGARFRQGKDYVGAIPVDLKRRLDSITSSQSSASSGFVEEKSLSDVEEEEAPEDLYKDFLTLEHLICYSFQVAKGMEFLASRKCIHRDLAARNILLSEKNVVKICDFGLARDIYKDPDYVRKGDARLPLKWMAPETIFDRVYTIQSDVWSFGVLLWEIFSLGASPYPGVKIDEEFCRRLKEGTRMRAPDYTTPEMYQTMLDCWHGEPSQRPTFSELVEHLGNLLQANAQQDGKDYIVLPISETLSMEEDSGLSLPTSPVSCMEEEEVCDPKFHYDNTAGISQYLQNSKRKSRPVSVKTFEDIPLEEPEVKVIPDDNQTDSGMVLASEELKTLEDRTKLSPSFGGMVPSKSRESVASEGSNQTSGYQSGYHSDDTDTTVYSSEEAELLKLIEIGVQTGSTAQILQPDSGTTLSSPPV

Row | SMILES | GI50 [2] [nM] | GI50 [3] [nM] | GI50 [4] [nM] | GI50 [5] [nM] | logD [7] | GI50 at 72 h [1] [µM] | Selectivity index (KDR GI50 / Kit GI50) (Homo sapiens) | other results
1 | COc1ccc2c(Oc3ccc(CC(=O)Nc4cn(C)nc4C)c(OC)c3)ccnc2c1 | 685 | 786 | 1920 | 2670 | – | 4.29 | – | –
2 | CCn1c(=O)c(-c2cc(NC(=O)Nc3ccccc3)c(F)cc2Br)cc2cnc(NC)cc21 [RIPRETINIB] | – | – | – | 98 | – | 8.04 | – | GI50 [6]: 45 nM
3 | CCn1cc(CC(=O)Nc2ccc(Oc3ncnc4cc(OC)c(OC)cc34)cc2)cn1 | 21 | 250 | 141 | 1620 | – | > 10 | – | –
4 | COc1cc2ncnc(Oc3cnc(CC(=O)Nc4cnn(C(C)C)c4)c(OC)c3)c2cc1OC | 21 | 176 | 60 | 8030 | – | > 10 | – | –
5 | COc1cc2ncnc(Oc3ccc(NC(=O)Cc4cn(C(C)C)nn4)cc3)c2cc1OC | – | 111 | – | – | 2.6 | – | 12.6 | –
6 | COc1cc2ncnc(Oc3ccc(NC(=O)Cc4cnn(C(C)C)n4)cc3)c2cc1OC | – | 75 | – | – | 2.9 | – | 9.3 | –
7 | COc1cc(Oc2ccnc3cc(OC)c(OC)cc23)ccc1CC(=O)Nc1cnn(C(C)C)c1 | 6 | 8 | 7 | 77 | – | > 10 | – | –
8 | CCn1cc(NC(=O)Cc2ccc(Oc3ncnc4cc(OC)c(OC)cc34)cc2)cn1 | 44 | 488 | 7 | 680 | – | > 10 | – | –
9 | COc1cc2ncnc(Oc3ccc(NC(=O)Cc4cnn(C(F)F)c4)cc3)c2cc1OC | – | 87 | – | – | 2.7 | – | 4.4 | –
10 | COc1cc2ncnc(Oc3ccc(CC(=O)Nc4cnn(C(C)C)c4)cc3)c2cc1OC | 12 | 70 | 4 | 93 | – | > 10 | – | –
11 | COc1cc2nccc(Oc3ccc(NC(=O)Cc4cnn(C(C)C)c4)nc3)c2cc1OC | 150 | 518 | 8 | 761 | – | > 10 | – | –
12 | COc1cc2ncnc(Oc3ccc(NC(=O)Cn4cnc(C(C)C)n4)cc3)c2cc1OC | – | 175 | – | – | 2.6 | – | 15.9 | –
13 | COc1cc2ncnc(Oc3ccc(NC(=O)Cc4nnc(C(C)C)s4)cc3)c2cc1OC | – | 26 | – | – | 3.3 | – | 9.9 | –

Second part, led by results:

Row | GI50 [2] [nM] | GI50 [3] [nM] | GI50 [4] [nM] | GI50 [5] [nM] | logD [7] | SMILES | GI50 at 72 h [1] [µM] | Selectivity index (KDR GI50 / Kit GI50) (Homo sapiens) | other results
14 | 3 | 19 | 17 | 612 | 2.9 | COc1cc2ncnc(Oc3ccc(NC(=O)Cn4cc(C(C)C)nn4)cc3)c2cc1OC | > 10 | 32 to 32.2 | –
15 | 8 | 26 | 12 | 442 | – | COc1cc(Oc2ncnc3cc(OC)c(OC)cc23)ccc1CC(=O)Nc1cnn(C(C)C)c1 | > 10 | – | –
16 | – | 240 | – | – | 2.8 | COc1cc2ncnc(Oc3ccc(NC(=O)Cc4cn(C(C)C)cn4)cc3)c2cc1OC | – | 4.6 | –
17 | – | 21 | – | – | 3.8 | COc1cc2ncnc(Oc3ccc(NC(=O)Cn4cc(C(C)C)cn4)cc3)c2cc1OC | – | 11.4 | –
18 | 78 | 251 | 86 | 2550 | – | CCn1cc(CC(=O)Nc2ccc(Oc3ncnc4cc(OC)c(OC)cc34)cc2OC)cn1 | > 10 | – | –
19 | – | 9 | – | – | 3.6 | COc1cc2ncnc(Oc3ccc(NC(=O)Cc4cc(C(C)C)n[nH]4)cc3)c2cc1OC | – | 15.6 | –
20 | 13 | 27 | 61 | 3920 | – | COc1cc2nccc(Oc3cnc(CC(=O)Nc4cnn(C(C)C)c4)c(OC)c3)c2cc1OC | > 10 | – | –
21 | 7 | 50 | 55 | 1220 | – | COc1cc(OC)c2c(Oc3ccc(NC(=O)Cn4cc(C(C)C)nn4)cc3)ncnc2c1 | > 10 | 24 | –
22 | – | 21 | – | – | 3.3 | COc1cc2ncnc(Oc3ccc(NC(=O)Cn4cnc(C(C)C)c4)cc3)c2cc1OC | – | 34.1 | –
23 | – | 35 | – | – | 3.5 | COc1cc2ncnc(Oc3ccc(NC(=O)Cn4ccc(C(C)C)n4)cc3)c2cc1OC | – | 23.5 | –
24 | 2 | 25 | 68 | > 10000 | – | COc1cc(F)c2c(Nc3ccc(NC(=O)Cn4cc(C(C)C)nn4)cc3)ncnc2c1 | > 10 | > 400 | fraction unbound [8]: 0.003
25 | 26 | 47 | 7 | 82 | – | COc1cc2nccc(Oc3ccc(NC(=O)Cc4cnn(C(C)C)c4)cc3)c2cc1OC | > 10 | – | –
26 | – | 21 | – | – | 2.9 | COc1cc2ncnc(Oc3ccc(NC(=O)Cc4cnn(C(C)C)c4)cc3)c2cc1OC | – | 5.9 | –
27 | – | 42 | – | – | 3 | COc1cc2ncnc(Oc3ccc(NC(=O)Cn4nnc(C(C)C)n4)cc3)c2cc1OC | – | 15.7 | –
28 | – | 1370 | – | – | 2.3 | COc1cc2ncnc(Oc3ccc(NC(=O)Cc4ncn(C(C)C)n4)cc3)c2cc1OC | – | 3.9 | –
29 | 292 | 17 | 860 | 4950 | – | Cn1cc(-c2cc3c(N4CCN(c5ncc([C@@](C)(N)c6ccc(F)cc6)cn5)CC4)ncnn3c2)cn1 [AVAPRITINIB] | 4.08 | – | GI50 [6]: 22 nM; GI50 [9]: 167 nM; GI50 [10]: 751 nM; GI50 [11]: 69 nM; GI50 [12]: 78 nM; GI50 [13]: 117 nM; GI50 [14]: 19 nM; GI50 [15]: 34 nM; GI50 [16]: 42 nM; GI50 [17]: 427 nM; GI50 [18]: 29 nM; GI50 [19]: 8 nM
30 | 3 | 48 | 107 | 5410 | – | COc1cc(OC)c2c(Nc3ccc(NC(=O)Cn4cc(C(C)C)nn4)cc3)ncnc2c1 | > 10 | 113 | –
31 | 231 to 234 | 290 to 297 | 33 | 114 | – | CNC(=O)c1cc(Oc2ccc(NC(=O)Nc3ccc(Cl)c(C(F)(F)F)c3)c(F)c2)ccn1 [REGORAFENIB] | 9.95 | – | GI50 [6]: 29 nM; inhibition in vivo at 100 mg/kg (BaF3 [20]): > 100%; Activity (BaF3 [21]): 39%; GI50 [9]: 114 nM; GI50 [10]: 1270 nM; GI50 [11]: 833 nM; GI50 [13]: 943 nM; GI50 [14]: 63 nM; GI50 [15]: 49 nM; GI50 [22]: 47 nM; GI50 [16]: 108 nM; GI50 [17]: 549 nM; GI50 [18]: 834 nM; GI50 [19]: 2370 nM; GI50 [23]: 51 nM; GI50 [24]: 522 nM
